Hits are enriched below; roughly 1.9% of the tested compounds scored in any of these assays.
FAS-TE inh: blocks the thioesterase domain of human fatty acid synthase; P49327; recombinant FAS-TE, OMFH fluorogenic substrate, fluorescence endpoint; inhibition, % at 15 µM; 360,000 tested, 0.67% active;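 active = compounds whose normalised, plate-corrected inhibition of enzyme fluorescence in the single-dose primary screen is 50% or more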
Scp-1 inhibitor: blocks human Scp-1 phosphatase activity; AID 493091; Recombinant Scp1, phosphopeptide, malachite green phosphate absorbance; 340,000 tested, 0.88% active; inhibition, % at 20 µM; Q9GZU7;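 active = inhibition above about 50% at 20 µM, limit read from the data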
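Incubation: 45 min enzyme reaction at room temperature / System: truncated SCP-1 phosphatase (76-261aa) / Reagent: Phospho 17-mer peptide substrate / Buffer or medium: Acidic Tris acetate buffer with magnesium and detergent / Signal: absorbance at 630 nm / Doses: one concentration, 20 µM, with 1.0% DMSO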
SUMO1 PPI mod: modulators of human SUMO1-mediated protein-protein interactions. P63165. SUMO1 binding to a labelled peptide, TR-FRET, 1 h. inhibition, % at 20 µM. 360,000 tested, 0.33% active. AID 602429; in the data active = inhibition above about 37%
LMPTP block: blocks human LMPTP phosphatase; recombinant LMPTP-A, OMFP fluorogenic substrate, fluorescence intensity; inhibition, % at 20 µM; 360,000 tested, 0.22% active; AID 651560;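 active = compounds that cut the enzyme signal by at least half of the control window in the single-dose screen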
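Test system: LMPTP-A, protein tyrosine phosphatase of low molecular weight; Input: 0.625 nM enzyme; Incubation: 50 min dark incubation at room temperature; Signal: endpoint fluorescence intensity from OMFP dephosphorylation; Read-out basis: % inhibition versus control wells.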
STEP inh: blocks human striatal-enriched tyrosine phosphatase; P54829; recombinant STEP, OMFP fluorogenic substrate, fluorescence; inhibition, % at 20 µM; 360,000 tested, 0.25% active; AID 588621;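 active = inhibition at 20 µM, scaled per plate between control wells, above about 37%, limit read from the data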
Target sequence (P54829 whole entry, looked up): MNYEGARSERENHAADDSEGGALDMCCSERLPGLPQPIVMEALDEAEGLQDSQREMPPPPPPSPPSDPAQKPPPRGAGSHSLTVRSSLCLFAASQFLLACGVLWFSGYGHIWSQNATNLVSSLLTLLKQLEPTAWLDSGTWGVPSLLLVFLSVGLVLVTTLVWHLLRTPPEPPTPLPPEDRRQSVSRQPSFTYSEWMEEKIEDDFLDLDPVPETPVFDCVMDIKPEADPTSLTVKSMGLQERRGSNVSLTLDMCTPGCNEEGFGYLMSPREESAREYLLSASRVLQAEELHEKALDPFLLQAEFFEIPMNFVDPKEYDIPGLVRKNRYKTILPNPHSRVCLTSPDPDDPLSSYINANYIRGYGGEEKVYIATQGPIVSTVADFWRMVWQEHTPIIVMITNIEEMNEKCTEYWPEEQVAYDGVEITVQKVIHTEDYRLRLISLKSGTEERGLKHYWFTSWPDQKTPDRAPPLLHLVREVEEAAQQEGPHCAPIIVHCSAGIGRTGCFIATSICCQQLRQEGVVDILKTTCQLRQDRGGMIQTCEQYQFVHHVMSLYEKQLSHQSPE
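Test system: STEP tyrosine phosphatase / Reagent: OMFP at 25 µM / Doses: 20 µM, 1% DMSO / Read-out: percent inhibition scaled to no-enzyme and uninhibited-enzyme controls, plate-pattern corrected / Detection: FITC-channel fluorescence of OMFP product / Medium: Bis-Tris buffer pH 6.0, 2.5 mM DTT, 0.005% Tween 20 / Schedule: 20 min at room temperature, dark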
FAS-TE inh conf: confirmation of human fatty acid synthase thioesterase inhibitors. shares compounds with FAS-TE inh. recombinant FAS-TE, OMFH fluorogenic substrate, fluorescence. inhibition, % at 15 µM. 2,300 tested, 45% active;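 active = compounds inhibiting the enzyme by at least 50% at 15 µM in any one of the replicates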
Hits are given with their value; n = inactive; x = no result shown.

SMILES | FAS-TE inh | Scp-1 inhibitor | SUMO1 PPI mod | LMPTP block | STEP inh | FAS-TE inh conf
O=C(NC1CCC1)C1CCC(=O)N(Cc2ccc(Cl)cc2)C1 (configuration not stated) | n | x | n | n | n | x
O=C(O)Cc1ccc(N2N=C(c3ccccc3)CC2=O)cc1 | n | x | n | n | n | x
COC(=O)[C@H]1[C@H]2C[C@@H]3c4[nH]c5cc(OC)ccc5c4CCN3C[C@H]2C[C@@H](OC(=O)/C=C/c2cc(OC)c(OC)c(OC)c2)[C@@H]1OC | 54 | n | n | n | n | n
Cc1ccc(S(=O)(=O)/C(C#N)=C/c2c(N3CCN(Cc4ccccc4)CC3)nc3ccccn3c2=O)cc1 | 81 | n | n | n | n | n
CCn1c(=O)c([N+](=O)[O-])c(N2CCN(Cc3ccc4c(c3)OCO4)CC2)c2ccccc21 | 88 | n | n | n | n | 81
CCN(CC(=O)NCc1cccs1)S(=O)(=O)c1ccc([N+](=O)[O-])cc1 | 52 | n | n | n | n | 52
COCCNC(=O)C1(C)CCCN(Cc2csc(-c3ccc(Cl)cc3)n2)C1 (configuration not stated) | n | x | n | n | n | x
Cc1ccc(S(=O)(=O)N(C)C)cc1-n1c(SCC(=O)Nc2ccccc2)nc2ccccc2c1=O | 52 | n | n | n | n | n
Cc1ccc(N2C(=N)/C(=C3/Nc4ccccc4S3)C(c3ccccc3)C2=O)cc1 (configuration not stated) | 63 | n | n | n | n | n
O=C(OCc1nc2ccsc2c(=O)[nH]1)c1ccco1 | n | n | n | n | n | x
NC(=O)[C@H]1CC2(CC(c3cccc(NC(=O)COc4ccc(Cl)cc4)c3)=NO2)CN1C(=O)CC(c1ccccc1)c1ccccc1 (some centres not stated) | 64 | n | n | n | n | n
O=C1c2ccc(Cl)cc2S(=O)(=O)c2cccc(C(=O)N3CCC(Cc4ccccc4)CC3)c21 | 84 | n | n | n | n | n
Cc1ccc(S(=O)(=O)/C(C#N)=C/c2c(N3CCCCC3)nc3ccccn3c2=O)cc1 | 62 | n | n | n | n | n
Cc1cccc(NC(=O)CNC(=O)CN2C(=O)NC3(CCc4ccccc43)C2=O)c1C (configuration not stated) | n | n | n | n | n | x
CCCCN(C(=O)c1cc(-c2ccco2)nc2ccccc12)c1c(N)n(CCCC)c(=O)[nH]c1=O | n | x | n | n | n | x
O=C(c1ccc([N+](=O)[O-])o1)N1CCN(Cc2ccccc2)CC1 | n | n | n | n | n | x
Cc1ccc2nc(N/C(=N/S(=O)(=O)c3cccs3)c3ccccc3Cl)sc2c1 | n | n | n | n | n | x
COC(=O)N1C(=O)[C@@](Cc2ccccc2)(c2ccccc2)N1C(=O)OC | n | n | n | n | n | x
Nn1c(SCc2ccc([N+](=O)[O-])cc2)nc2ccccc2c1=O | n | n | n | n | n | x
CC(C)OC(=O)/C(C#N)=C/c1cn(C)c2ccccc12 | 52 | n | n | n | n | 49
CC(C)(C)c1ccc(C(=O)Nc2cccc([N+](=O)[O-])c2)cc1 | n | n | n | n | n | x
O=C(CN1C(=O)c2cccnc2Oc2ccc(Cl)cc21)NCCCc1ccccc1 | 55 | n | n | n | n | n
CN(Cc1cccs1)C(=O)Cn1cnc2cc([N+](=O)[O-])ccc2c1=O | 53 | n | n | n | n | 55
COc1cccc(-c2cc3nc4c(c(N5CCC6(CC5)OCCO6)n3n2)CCC4)c1 | 55 | n | n | n | n | n
COc1ccc(NC(=O)CC2C(=O)N(C)C(=S)N2Cc2cccs2)cc1 (configuration not stated) | 51 | n | n | n | n | 58
CCCc1cc(C(=O)Nc2cccc([N+](=O)[O-])c2)cs1 | 52 | n | n | n | n | 41

Screening data as filed in PubChem BioAssay.
